Here are results for 12 molecules from ChEMBL document CHEMBL1135710, “Novel mycophenolic adenine bis(phosphonate) analogues as potential differentiation agents against human leukemia” (J Med Chem, 2002).

Test [1] has as its system K562. The test can be described thus: Compound effect on differentiation of K562 cells, % of benzidine positive cells at 1.0 uM. It counts as functional, Homo sapiens.
Test [2] deals with T1, Inosine-5'-monophosphate dehydrogenase 2 (Homo sapiens, UniProt P12268). The test can be described thus: Inhibitory activity against human Inosine-5'-monophosphate dehydrogenase 2 (IMPDH type II).
In test [3] the target is T2, Inosine-5'-monophosphate dehydrogenase 1 (Homo sapiens, UniProt P20839). The test can be described thus: Inhibitory activity against human Inosine-5'-monophosphate dehydrogenase 1 (IMPDH type I). The procedure, abridged: (§1)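 Human IMPDH isoforms type I and type II assayed separately. Substrate, cofactor and inhibitor were premixed, and the reaction was started by adding enzyme. Values are reported as Ki.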
Target sequence in this assay (P20839 whole entry, canonical isoform): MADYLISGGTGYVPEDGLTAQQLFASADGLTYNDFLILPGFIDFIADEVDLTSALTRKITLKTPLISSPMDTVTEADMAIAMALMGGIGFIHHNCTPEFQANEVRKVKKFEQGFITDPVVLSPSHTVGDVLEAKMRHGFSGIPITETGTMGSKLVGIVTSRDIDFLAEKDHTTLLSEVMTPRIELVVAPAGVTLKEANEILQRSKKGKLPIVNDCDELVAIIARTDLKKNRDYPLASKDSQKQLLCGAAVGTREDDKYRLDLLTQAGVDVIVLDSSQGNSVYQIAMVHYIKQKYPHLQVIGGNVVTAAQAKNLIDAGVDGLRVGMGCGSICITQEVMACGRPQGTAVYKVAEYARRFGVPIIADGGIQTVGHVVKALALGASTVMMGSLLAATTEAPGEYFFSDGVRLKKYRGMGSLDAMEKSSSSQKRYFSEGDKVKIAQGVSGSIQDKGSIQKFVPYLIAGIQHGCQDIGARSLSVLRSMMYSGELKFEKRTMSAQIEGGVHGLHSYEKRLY

Test [4] concerns K562. Put plainly: Concentration of the Antiproliferative compound required for the 50% inhibition of Growth against K562 cells. It counts as functional, cell-based. Particulars: Homo sapiens.
The test system of test [5] is K562. Put plainly: Compound effect on differentiation of K562 cells, % of benzidine positive cells at 100 uM. It counts as functional, Homo sapiens.
For test [6], the system named is K562. Put plainly: Compound effect on differentiation of K562 cells, % of benzidine positive cells at 14.3 uM. It counts as functional, Homo sapiens.
For test [7], the system named is K562. The test can be described thus: Compound effect on differentiation of K562 cells, % of benzidine positive cells at 14 uM. It is filed as functional, Homo sapiens.
For test [8], the system named is K562. The test can be described thus: Compound effect on differentiation of K562 cells, % of benzidine positive cells at 20 uM. It counts as functional, Homo sapiens.
Test [9] has as its system K562. Put plainly: Compound effect on differentiation of K562 cells, % of benzidine positive cells at 1.6 uM. It counts as functional, Homo sapiens.
Test [10] deals with T2, Inosine-5'-monophosphate dehydrogenase 1. The test can be described thus: Inhibitory activity against human Inosine-5'-monophosphate dehydrogenase 1 (IMPDH type I);NA is not active. Summed up: as §1
Target sequence in this assay (P20839 2-514 limits assumed): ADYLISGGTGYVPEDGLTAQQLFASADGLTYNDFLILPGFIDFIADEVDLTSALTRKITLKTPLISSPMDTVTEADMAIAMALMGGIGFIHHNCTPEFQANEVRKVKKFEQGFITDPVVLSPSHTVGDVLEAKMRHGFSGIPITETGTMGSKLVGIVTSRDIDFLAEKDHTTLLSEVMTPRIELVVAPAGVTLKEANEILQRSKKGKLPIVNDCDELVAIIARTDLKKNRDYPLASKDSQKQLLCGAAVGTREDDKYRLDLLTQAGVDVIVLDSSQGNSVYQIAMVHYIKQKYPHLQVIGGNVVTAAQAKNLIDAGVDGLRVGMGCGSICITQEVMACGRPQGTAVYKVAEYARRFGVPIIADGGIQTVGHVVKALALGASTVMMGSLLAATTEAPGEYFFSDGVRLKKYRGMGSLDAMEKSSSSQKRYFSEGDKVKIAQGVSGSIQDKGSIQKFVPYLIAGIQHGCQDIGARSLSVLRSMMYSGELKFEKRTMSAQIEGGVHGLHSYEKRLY
The target of test [11] is T1, Inosine-5'-monophosphate dehydrogenase 2. Put plainly: Inhibitory activity against human Inosine-5'-monophosphate dehydrogenase 2 (IMPDH type II);NA is not active. The procedure, abridged: as §1
Test [12] deals with K562. Put plainly: Compound effect on differentiation of K562 cells, % of benzidine positive cells at 1.5 uM. It counts as functional, Homo sapiens.
Test [13] has as its system K562. Put plainly: Antiproliferative activity against K562 cells. It is filed as functional, cell-based, Homo sapiens.
The target in test [14] is T1, Inosine-5'-monophosphate dehydrogenase 2. The test can be described thus: Inhibitory activity against human Inosine-5'-monophosphate dehydrogenase 2 (IMPDH type II); NA is not active. The procedure, abridged:
as §1

Test [15] addresses T2, Inosine-5'-monophosphate dehydrogenase 1. Put plainly: Inhibitory activity against human Inosine-5'-monophosphate dehydrogenase 1 (IMPDH type I); NA is not active. Summed up: as §1
Target sequence in this assay (P20839 2-514 limits assumed): as above
Test [16] deals with K562. The test can be described thus: Compound effect on differentiation of K562 cells, % of benzidine positive cells at 15 uM. It counts as functional, Homo sapiens.
Test [17] concerns K562. The test can be described thus: Compound effect on differentiation of K562 cells, % of benzidine positive cells at 10 uM. It counts as functional, Homo sapiens.

Activity calls are given as the source filed them. The calls are words filed in the database; no cut-off is given here.

The term Ki denotes a dissociation constant, usually derived from enzyme kinetics or from competition with a known ligand. Low values mean higher affinity, high ones lower affinity. One may read the IC50 as the concentration that gives 50% inhibition. In the case of `COc1c(C)c2c(c(O)c1CCOP(=O)(O)CP(=O)(O)OCCc1c(O)c3c(c(C)c1OC)COC3=O)C(=O)OC2`, the Effect in the test on K562 [1] was determined as 0.4%; with K562 [5], 4.4%. Moreover, the inhibitory constant (Ki) is 0.47 µM in [2] and 2.3 µM in test [3]. Also, the IC50 with K562 [4] was 2090 µM.
Turning to `NC(=O)c1csc([C@@H]2O[C@H](COP(=O)(O)CP(=O)(O)OC[C@@H]3O[C@H](n4cnc5c(N)ncnc54)[C@@H](O)[C@H]3O)[C@@H](O)[C@H]2O)n1`, the Effect with K562 [1] stood at 2.4%; with K562 [6], 35%. The Ki in test [2] and in test [3] was 0.11 µM in each case.
Consider `NC(=O)c1csc([C@@H]2O[C@H](COP(=O)(O)C(F)(F)P(=O)(O)OC[C@@H]3O[C@H](n4cnc5c(N)ncnc54)[C@@H](O)[C@H]3O)[C@@H](O)[C@H]2O)n1`, for which the Effect in the test on K562 [1] was found to be 3.4%; with K562 [7] it was 48%. In addition, the inhibition constant Ki in test [2] and in test [3] was 0.3 µM throughout.
As for `COc1c(C)c2c(c(O)c1CCOP(=O)(O)CP(=O)(O)O)C(=O)OC2`, the Effect with K562 [8] was determined as 67%; in the test with K562 [1] it was 3.3%. The values for the Ki in [2] and in test [3] were 0.4 µM and 0.89 µM, respectively. Also, the half-maximal inhibitory concentration (IC50) in the test with K562 [4] was 43.2 µM.
As to `COc1c(C)c2c(c(O)c1CCOP(=O)(O)CP(=O)(O)OC[C@H]1O[C@@H](n3cnc4c(N)ncnc43)[C@H](O)[C@@H]1O)C(=O)OC2`, the Effect in the test with K562 [1] is given as 40.9%; with K562 [9], 65.4%.
As to `NC(=O)c1cccc([C@@H]2O[C@H](CO)[C@@H](O)[C@H]2O)c1`, the NA result in [10] and in [11] was “inactive” throughout. The molecule further displayed a concentration for half-maximal inhibition (IC50) with K562 [4] of 1.5 µM.
`COc1c(C)c2c(c(O)c1C/C=C(\C)COP(=O)(O)CP(=O)(O)OC[C@@H]1O[C@H](n3cnc4c(N)ncnc43)[C@@H](O)[C@H]1O)C(=O)OC2`: the Effect with K562 [1] is on record as 63.3%; in the test on K562 [12], 95%. For the same molecule, the Ki in [2] worked out at 0.38 µM; in test [3], 0.52 µM. For the same molecule, in the test with K562 [4], the midpoint of inhibition, the IC50, lay at 0.1 µM.
The molecule `COc1c(C)c2c(c(O)c1C/C=C(\C)CCC(=O)O)C(=O)OC2` [MYCOPHENOLIC ACID] returned a Ki in test [3] of 0.04 µM. The molecule also gave an IC50 with K562 [13] of 0.3 µM.
As to `NC(=O)c1csc([C@@H]2O[C@H](CO)[C@@H](O)[C@H]2O)n1` [TIAZOFURIN], the results for the Effect in the test with K562 [1] and in the test on K562 [16] were 5.3% and 80%, respectively. Also, the NA result in [14] and in [15] was “inactive” in each case.
As to `COc1c(C)c2c(c(O)c1C/C=C(/C)CCCOP(=O)(O)CP(=O)(O)OC[C@@H]1OC(n3cnc4c(N)ncnc43)[C@@H](O)[C@H]1O)C(=O)OC2` (stereo partly specified), the Effect is 9% in the test on K562 [1] and 90% in the test on K562 [17]. The Ki was 0.29 µM in [2] and 0.33 µM in [3]. Also, in the test with K562 [4], the IC50 was 1.5 µM.
In the case of `NC(=O)c1csc([C@H]2O[C@@H](COP(=O)(O)OP(=O)(O)OC[C@H]3O[C@@H](n4cnc5c(N)ncnc54)[C@H](O)[C@@H]3O)[C@H](O)[C@@H]2O)n1`, the values for the Effect in the test on K562 [1] and with K562 [7] were 2.5% and 35%, respectively.
Consider `NC(=O)c1cccc(C2OC(COP(=O)(O)CP(=O)(O)OC[C@@H]3OC(n4cnc5c(N)ncnc54)[C@@H](O)[C@H]3O)[C@@H](O)[C@H]2O)c1` (stereo partly specified), for which the values for the Effect in the test on K562 [1] and in the test with K562 [16] were 0.6% and 9.5%, respectively. In addition, the Ki is 0.95 µM in [2] and 0.66 µM in [3]. Moreover, half-maximal inhibition with K562 [4] (IC50) was put at 60 µM.
